pEC50, pIC50: −log10 of the molar value.
Experiments:
[1] = target: T1, Cannabinoid receptor 1 (Homo sapiens, UniProt P21554); experiment: Antagonist activity at human CB1 receptor stably expressed in RD-HGA16 cells assessed as inhibition of CP55,940-induced calcium mobilization after 15 mins by FLIPR assay; type: functional, cell-based
[2] = target: T1, Cannabinoid receptor 1; experiment: Agonist activity at human CB1 receptor stably expressed in RD-HGA16 cells assessed as calcium mobilization at 10000 nM after 15 mins by FLIPR assay relative to CP55,940; type: functional, cell-based
Outline: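 Cells plated at 25 000/well the day before in Ham's F12 with 10% FBS, then loaded 45 min at 37 °C with Calcium 5 dye in HBSS/20 mM HEPES/2.5 mM probenecid, pH 7.4. Vehicle pretreatment for 15 min at 37 °C; test compound added on-line, fluorescence read every 1 s over 90 s.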

[3] = target: T2, Cannabinoid receptor 2 (Homo sapiens, UniProt P34972); experiment: Antagonist activity at human CB2 receptor stably expressed in CHO-RD-HGA16 cells assessed as inhibition of CP55,940-induced calcium mobilization at 10000 nM after 15 mins by FLIPR assay; type: functional, cell-based
[4] = target: T2, Cannabinoid receptor 2; experiment: Antagonist activity at human CB2 receptor stably expressed in CHO-RD-HGA16 cells assessed as inhibition of CP55,940-induced calcium mobilization after 15 mins by FLIPR assay; type: functional, cell-based
[5] = target: T1, Cannabinoid receptor 1; experiment: Displacement of [3H]CP55,940 from human CB1 receptor expressed in HEK293 cells after 1 hr by scintillation counting relative to control; type: cell-based
[6] = target: T1, Cannabinoid receptor 1; experiment: Displacement of [3H]CP55,940 from human CB1 receptor expressed in HEK293 cells after 1 hr by scintillation counting; type: cell-based
[7] = target: T1, Cannabinoid receptor 1; experiment: Allosteric modulation at human CB1 receptor stably expressed in RD-HGA16 cells assessed as inhibition of CP55,940-induced calcium mobilization after 15 mins by FLIPR assay; type: functional, cell-based
Outline: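 Cells plated the day before at 25 000/well and loaded 45 min at 37 °C with Calcium 5 dye in HBSS/20 mM HEPES/2.5 mM probenecid, pH 7.4. Fluorescence was read every 1 s for 90 s.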

T2 sequence (P34972 whole entry): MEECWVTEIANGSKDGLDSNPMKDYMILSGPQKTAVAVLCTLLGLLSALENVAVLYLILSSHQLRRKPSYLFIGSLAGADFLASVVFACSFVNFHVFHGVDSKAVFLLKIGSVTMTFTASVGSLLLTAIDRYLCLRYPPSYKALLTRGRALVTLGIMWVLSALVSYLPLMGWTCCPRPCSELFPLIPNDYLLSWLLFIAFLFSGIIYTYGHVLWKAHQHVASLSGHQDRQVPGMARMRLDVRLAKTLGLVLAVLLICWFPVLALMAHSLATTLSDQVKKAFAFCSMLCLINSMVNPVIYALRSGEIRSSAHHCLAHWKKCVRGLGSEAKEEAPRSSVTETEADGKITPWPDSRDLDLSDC
T1 sequence (P21554 whole entry): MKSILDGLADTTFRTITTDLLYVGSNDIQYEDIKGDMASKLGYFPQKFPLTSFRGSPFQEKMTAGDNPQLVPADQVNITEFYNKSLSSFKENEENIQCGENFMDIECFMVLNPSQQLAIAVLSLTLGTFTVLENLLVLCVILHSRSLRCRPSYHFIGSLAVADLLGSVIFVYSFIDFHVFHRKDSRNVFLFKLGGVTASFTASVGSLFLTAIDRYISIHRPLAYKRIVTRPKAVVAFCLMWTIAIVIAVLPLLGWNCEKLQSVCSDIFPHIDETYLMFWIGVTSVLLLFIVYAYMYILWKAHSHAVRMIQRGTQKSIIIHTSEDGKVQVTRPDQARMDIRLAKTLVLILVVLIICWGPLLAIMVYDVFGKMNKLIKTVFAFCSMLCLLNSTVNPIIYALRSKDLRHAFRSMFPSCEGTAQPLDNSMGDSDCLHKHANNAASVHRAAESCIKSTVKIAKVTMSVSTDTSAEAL

SMILES	pIC50 [1]	Activity [2] [%]	inhibition [3] [%]	pIC50 [4]	inhibition [1]	Emax [5] [%]	pEC50 [6]	Activity [7]
CCCNc1cccc(-c2cccc(NC(=O)Nc3ccc(Cl)cc3)c2)n1	6.51	19.6	< 35	–	–	–	–	–
CC(C)c1ccccc1NC(=O)Nc1cccc(-c2cccc(N3CCCC3)n2)c1	< 5.00	< 15	< 35	–	–	–	–	–
CCCCCCNc1cccc(-c2cccc(NC(=O)Nc3ccc(Cl)cc3)c2)n1	5.87	< 15	< 35	–	–	–	–	–
CC(=O)Nc1cccc(-c2cccc(NC(=O)Nc3ccc(Cl)cc3)c2)n1	6.60	47	–	5.29	–	–	–	–
CCN(C)c1cccc(-c2cccc(NC(=O)Nc3ccc(Cl)cc3)c2)n1	7.27	< 15	< 35	–	–	–	–	–
O=C(Nc1ccc(Br)cc1)Nc1cccc(-c2cccc(N3CCCC3)n2)c1	7.01	< 15	< 35	–	–	–	–	–
CCCCN(CCCC)c1cccc(-c2cccc(NC(=O)Nc3ccc(Cl)cc3)c2)n1	6.16	< 15	< 35	–	–	–	–	–
O=C(Nc1cccc(-c2cccc(N3CCCC3)n2)c1)Nc1cccc2ccccc12	< 5.00	< 15	< 35	–	–	–	–	–
O=C(Nc1ccccc1)Nc1cccc(-c2cccc(N3CCCC3)n2)c1	6.78	< 15	< 35	–	–	–	–	–
COc1cc(NC(=O)Nc2cccc(-c3cccc(N4CCCC4)n3)c2)cc(OC)c1OC	< 5.00	< 15	–	< 5.00	–	–	–	–
O=C(Nc1cccc(Cl)c1)Nc1cccc(-c2cccc(N3CCCC3)n2)c1	6.64	19.6	< 35	–	–	–	–	–
CN(C)c1ccc(NC(=O)Nc2cccc(-c3cccc(N4CCCC4)n3)c2)cc1	5.79	< 15	< 35	–	–	–	–	–
O=C(Nc1ccc(Cl)cc1)Nc1cccc(-c2cccc(N3CCCC3)n2)c1	–	28.2	–	< 5.00	Dose-dependent effect	174	–	–
O=C(Nc1ccc(F)cc1)Nc1cccc(-c2cccc(N3CCCC3)n2)c1	7.49	23.2	< 35	–	–	172	6.68	–
COc1ccc(NC(=O)Nc2cccc(-c3cccc(N4CCCC4)n3)c2)cc1	6.72	< 15	< 35	–	–	–	–	–
N#Cc1ccc(NC(=O)Nc2cccc(-c3cccc(N4CCCC4)n3)c2)cc1	7.48	30	–	< 5.00	–	172	7.26	Dose-dependent effect
CCNc1cccc(-c2cccc(NC(=O)Nc3ccc(Cl)cc3)c2)n1	6.74	< 15	< 35	–	–	–	–	–
O=C(Nc1ccc(Cl)cc1)Nc1cccc(-c2cccc(N3CCCCC3)n2)c1	7.02	35	–	< 5.00	–	132	–	–
Cc1ccc(NC(=O)Nc2cccc(-c3cccc(N4CCCC4)n3)c2)cc1	6.69	< 15	< 35	–	–	–	–	–

SMILES	pIC50 [1]	Activity [2] [%]	inhibition [3] [%]	pIC50 [4]	inhibition [1]	Emax [5] [%]	pEC50 [6]	Activity [7]
CCN(CC)c1cccc(-c2cccc(NC(=O)Nc3ccc(Cl)cc3)c2)n1	6.90	< 15	< 35	–	–	–	–	–
O=C(Nc1cccc(-c2cccc(N3CCCC3)n2)c1)Nc1ccc2c(c1)OCO2	6.51	< 15	< 35	–	–	–	–	–
O=C(Nc1ccc([N+](=O)[O-])cc1)Nc1cccc(-c2cccc(N3CCCC3)n2)c1	7.00	27.9	< 35	–	–	–	–	–
CCCCN(C)c1cccc(-c2cccc(NC(=O)Nc3ccc(Cl)cc3)c2)n1	6.98	22.1	< 35	–	–	–	–	–
O=C(Nc1cc(Cl)cc(Cl)c1)Nc1cccc(-c2cccc(N3CCCC3)n2)c1	6.15	22.2	–	< 5.00	–	–	–	–
CCc1ccccc1NC(=O)Nc1cccc(-c2cccc(N3CCCC3)n2)c1	< 5.00	< 15	< 35	–	–	–	–	–
CCCCCNc1cccc(-c2cccc(NC(=O)Nc3ccc(Cl)cc3)c2)n1	6.06	< 15	< 35	–	–	–	–	–
CCCCNc1cccc(-c2cccc(NC(=O)Nc3ccc(Cl)cc3)c2)n1	7.03	26.5	< 35	–	–	161	5.82	–
Cc1cccc(C)c1NC(=O)Nc1cccc(-c2cccc(N3CCCC3)n2)c1	< 5.00	< 15	< 35	–	–	–	–	–
O=C(Nc1ccc(Cl)nc1)Nc1cccc(-c2cccc(N3CCCC3)n2)c1	6.87	< 15	< 35	–	–	196	6.39	–
Cc1cc(C)cc(NC(=O)Nc2cccc(-c3cccc(N4CCCC4)n3)c2)c1	5.73	< 15	< 35	–	–	–	–	–
CCCN(C)c1cccc(-c2cccc(NC(=O)Nc3ccc(Cl)cc3)c2)n1	6.81	< 15	< 35	–	–	–	–	–
O=C(Nc1cccc(-c2cccc(N3CCCC3)n2)c1)Nc1ccc(Cl)c(Cl)c1	6.79	< 15	–	< 5.00	–	–	–	–
O=C(Nc1ccc(Cl)cc1)Nc1cccc(-c2cccc(NC3CCCC3)n2)c1	6.30	35	–	< 5.00	–	–	–	–
CCCN(CCC)c1cccc(-c2cccc(NC(=O)Nc3ccc(Cl)cc3)c2)n1	6.43	29	< 35	–	–	–	–	–
CNc1cccc(-c2cccc(NC(=O)Nc3ccc(Cl)cc3)c2)n1	6.50	< 15	< 35	–	–	–	–	–
CCc1c(C(=O)NCCc2ccc(N3CCCCC3)cc2)[nH]c2ccc(Cl)cc12	–	–	–	–	Dose-dependent effect	–	–	–
CN(C)c1cccc(-c2cccc(NC(=O)Nc3ccc(Cl)cc3)c2)n1	7.56	< 15	< 35	–	–	184	6.18	Dose-dependent effect
O=C(Nc1cccc(-c2cccc(N3CCCC3)n2)c1)Nc1ccc2ccccc2c1	6.05	< 15	< 35	–	–	–	–	–

— ChEMBL document CHEMBL3351332 (J Med Chem, 2014)
